According to ChEMBL document CHEMBL4033795, “Design, Synthesis, and Structure-Activity Relationship Study of 2-Oxo-3,4-dihydropyrimido[4,5- d]pyrimidines as New Colony Stimulating Factor 1 Receptor (CSF1R) Kinase Inhibitors” (J Med Chem, 2018):
pIC50: −log10 of the molar value.

Experiments:
[1] = target: Ephrin type-A receptor 1 (Homo sapiens) (UniProt P21709); test: Inhibition of recombinant human EPHA1 (V588 to I913 residues) expressed in bacterial expression system at 100 nM by KINOMEscan assay relative to control
Ephrin type-A receptor 1 (Homo sapiens), sequence (P21709 whole entry, the tested form may be a part): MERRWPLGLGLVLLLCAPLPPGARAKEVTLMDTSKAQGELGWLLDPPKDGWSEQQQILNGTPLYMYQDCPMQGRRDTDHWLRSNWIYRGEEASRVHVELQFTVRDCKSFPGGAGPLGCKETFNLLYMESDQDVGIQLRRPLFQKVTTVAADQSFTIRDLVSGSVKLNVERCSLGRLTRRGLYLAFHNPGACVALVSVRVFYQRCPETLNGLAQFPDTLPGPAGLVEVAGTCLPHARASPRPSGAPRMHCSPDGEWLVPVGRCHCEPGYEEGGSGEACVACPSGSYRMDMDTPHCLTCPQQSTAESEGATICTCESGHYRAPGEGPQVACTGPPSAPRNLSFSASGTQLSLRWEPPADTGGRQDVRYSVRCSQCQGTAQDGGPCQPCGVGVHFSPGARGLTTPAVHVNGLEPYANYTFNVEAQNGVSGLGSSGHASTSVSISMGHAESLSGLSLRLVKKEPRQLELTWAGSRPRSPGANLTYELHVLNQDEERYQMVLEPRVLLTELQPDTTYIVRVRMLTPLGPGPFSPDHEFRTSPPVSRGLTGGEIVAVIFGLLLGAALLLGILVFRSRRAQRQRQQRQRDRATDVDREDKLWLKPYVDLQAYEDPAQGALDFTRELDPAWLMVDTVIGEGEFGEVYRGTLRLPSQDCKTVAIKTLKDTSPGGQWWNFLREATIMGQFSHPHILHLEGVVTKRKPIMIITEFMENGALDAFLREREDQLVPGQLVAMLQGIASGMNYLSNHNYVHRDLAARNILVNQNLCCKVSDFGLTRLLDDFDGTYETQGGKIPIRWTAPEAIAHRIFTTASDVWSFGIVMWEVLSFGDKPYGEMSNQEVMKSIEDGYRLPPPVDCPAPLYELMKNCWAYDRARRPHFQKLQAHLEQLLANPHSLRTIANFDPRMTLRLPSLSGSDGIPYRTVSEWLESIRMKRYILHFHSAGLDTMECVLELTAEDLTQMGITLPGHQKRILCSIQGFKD

[2] = target: T1, Macrophage colony-stimulating factor 1 receptor (Mus musculus) (UniProt P09581); test: Inhibition of CSF1R phosphorylation in mouse RAW264.7 cells at 80 nM preincubated for 6 hrs followed by CSF1 stimulation for 20 mins by Western blot analysis relative to control; type: cell-based
T1 sequence (whole entry): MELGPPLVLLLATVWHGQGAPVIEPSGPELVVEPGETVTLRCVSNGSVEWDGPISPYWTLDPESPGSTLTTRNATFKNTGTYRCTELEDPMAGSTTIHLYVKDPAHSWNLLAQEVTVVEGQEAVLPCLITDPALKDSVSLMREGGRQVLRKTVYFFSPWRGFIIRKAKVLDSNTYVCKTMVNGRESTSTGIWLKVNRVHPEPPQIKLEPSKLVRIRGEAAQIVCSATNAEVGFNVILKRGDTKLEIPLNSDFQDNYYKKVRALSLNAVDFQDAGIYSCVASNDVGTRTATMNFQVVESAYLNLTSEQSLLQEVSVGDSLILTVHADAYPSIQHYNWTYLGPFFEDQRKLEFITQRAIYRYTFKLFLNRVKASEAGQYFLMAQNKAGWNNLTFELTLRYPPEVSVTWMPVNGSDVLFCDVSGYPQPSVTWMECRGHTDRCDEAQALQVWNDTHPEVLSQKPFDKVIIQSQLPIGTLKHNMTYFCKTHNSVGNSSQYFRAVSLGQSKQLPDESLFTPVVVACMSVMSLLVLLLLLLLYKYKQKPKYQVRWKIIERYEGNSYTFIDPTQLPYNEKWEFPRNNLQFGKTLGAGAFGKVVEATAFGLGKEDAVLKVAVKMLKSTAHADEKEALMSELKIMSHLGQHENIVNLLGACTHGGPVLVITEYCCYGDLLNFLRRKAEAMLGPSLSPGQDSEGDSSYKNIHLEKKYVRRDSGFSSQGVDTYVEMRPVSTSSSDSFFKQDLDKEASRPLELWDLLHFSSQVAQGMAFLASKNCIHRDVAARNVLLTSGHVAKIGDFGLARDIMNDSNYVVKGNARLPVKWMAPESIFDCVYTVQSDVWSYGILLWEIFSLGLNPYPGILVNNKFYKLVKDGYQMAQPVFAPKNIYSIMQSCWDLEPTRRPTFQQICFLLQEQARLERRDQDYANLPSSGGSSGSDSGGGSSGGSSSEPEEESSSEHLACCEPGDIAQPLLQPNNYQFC
How it was run: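 RAW264.7 cells were seeded, incubated overnight and treated 6 h with graded compound concentrations, then stimulated 20 min with CSF-1 (50 ng/mL). Lysates were run on 8−12% SDS-PAGE and immunoblotted for p-CSF1R (Tyr723), CSF1R, p-AKT, AKT and GAPDH. Bands were quantified and normalized to GAPDH. Mean ± SEM of at least three experiments.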

[3] = Oral bioavailability in Sprague-Dawley rat at 25 mg/kg administered via gavage measured up to 72 hrs by LC/MS analysis; type: ADME, organism-based; settings: in vivo
How it was run: (§1)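 Male Sprague-Dawley rats, 4–6 weeks old, acclimatised 1 week, were dosed iv at 5 mg/kg or by oral gavage at 25 mg/kg. Vehicle was 2% DMSO, 4% EtOH, 4% castor oil, 90% H2O. Blood was drawn by orbital sinus puncture from 2 min to 72 h into heparinized tubes. Plasma was assayed by LC/MS with propranolol as internal standard. Three animals per group.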

[4] = target: Cytoplasmic tyrosine-protein kinase BMX (Homo sapiens) (UniProt P51813); test: Inhibition of recombinant human BMX (M1 to H675 residues) expressed in bacterial expression system at 100 nM by KINOMEscan assay relative to control
Cytoplasmic tyrosine-protein kinase BMX (Homo sapiens), sequence (P51813 whole entry, the tested form may be a part): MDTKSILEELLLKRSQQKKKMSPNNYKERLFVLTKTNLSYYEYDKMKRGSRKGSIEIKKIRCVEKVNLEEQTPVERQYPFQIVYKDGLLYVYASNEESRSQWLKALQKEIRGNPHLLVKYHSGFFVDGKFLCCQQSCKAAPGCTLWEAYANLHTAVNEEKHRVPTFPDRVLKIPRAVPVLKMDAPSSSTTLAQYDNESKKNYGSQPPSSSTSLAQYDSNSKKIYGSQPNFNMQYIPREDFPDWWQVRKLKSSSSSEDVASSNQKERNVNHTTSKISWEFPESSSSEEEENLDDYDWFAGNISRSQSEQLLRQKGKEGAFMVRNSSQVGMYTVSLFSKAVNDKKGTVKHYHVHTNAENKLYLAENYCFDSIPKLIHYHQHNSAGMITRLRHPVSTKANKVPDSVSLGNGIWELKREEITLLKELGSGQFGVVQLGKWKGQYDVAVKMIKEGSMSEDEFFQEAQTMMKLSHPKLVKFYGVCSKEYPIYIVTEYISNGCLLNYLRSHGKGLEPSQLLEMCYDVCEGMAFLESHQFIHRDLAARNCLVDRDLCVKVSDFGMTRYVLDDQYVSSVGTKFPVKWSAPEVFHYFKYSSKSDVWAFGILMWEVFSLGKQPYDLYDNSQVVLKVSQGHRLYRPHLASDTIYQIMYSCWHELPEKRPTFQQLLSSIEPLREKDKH

RAW264.7 [5] = test: Inhibition of protumorigenic potential of mouse RAW264.7 cells assessed as abrogation of human LNCAP cell growth enhancement of macrophages at 2 uM co-cultured for 48 hrs by CCK8 assay relative to control; type: functional; settings: RAW264.7, 48 h
How it was run: (§2)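 LNCaP cells, (2−4) × 10^5, were seeded in the lower transwell chamber. After 2 h, (1−2) × 10^6 RAW264.7 cells were added in a 0.4 μm insert. Compound at 0.016–2.0 μM was added to the top chamber and cells were cocultured 48 h at 37 °C. LNCaP cells were then imaged and counted by CCK8. Run three times, each in triplicate.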

RAW264.7 [6] = test: Downregulation of ARG1 mRNA expression in mouse RAW264.7 cells after 48 hrs by qRT-PCR analysis relative to DMSO; type: functional, cell-based
How it was run: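 RAW264.7 macrophages were treated 48 h with compound at 0.08, 0.4 or 2.0 μM, or DMSO vehicle. Total RNA was extracted with TRIzol and transcripts were quantified by qRT-PCR using gene-specific primers. Run three times, each in triplicate.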

[7] = Half life in Sprague-Dawley rat at 5 mg/kg, iv measured up to 72 hrs by LC/MS analysis; type: ADME, organism-based; settings: in vivo; how it was run: as §1
[8] = target: Tyrosine-protein kinase Lyn (Homo sapiens) (UniProt P07948); test: Inhibition of recombinant human LYN-A expressed in bacterial expression system at 100 nM by KINOMEscan assay relative to control
Tyrosine-protein kinase Lyn (Homo sapiens), sequence (P07948 2-512 limits assumed): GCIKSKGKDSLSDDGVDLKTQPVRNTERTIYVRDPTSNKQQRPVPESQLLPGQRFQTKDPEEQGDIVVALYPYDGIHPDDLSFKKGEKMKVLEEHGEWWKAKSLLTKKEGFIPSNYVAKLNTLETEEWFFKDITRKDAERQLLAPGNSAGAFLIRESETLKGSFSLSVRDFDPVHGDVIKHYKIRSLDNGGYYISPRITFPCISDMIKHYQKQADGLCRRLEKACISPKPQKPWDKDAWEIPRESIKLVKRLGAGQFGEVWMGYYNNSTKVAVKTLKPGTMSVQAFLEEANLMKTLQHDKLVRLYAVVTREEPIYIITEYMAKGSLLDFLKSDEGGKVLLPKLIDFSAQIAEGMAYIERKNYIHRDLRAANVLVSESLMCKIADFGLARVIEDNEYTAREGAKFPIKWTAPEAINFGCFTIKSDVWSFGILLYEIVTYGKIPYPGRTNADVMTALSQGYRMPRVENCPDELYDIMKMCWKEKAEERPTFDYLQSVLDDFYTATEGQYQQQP

[9] = target: Platelet-derived growth factor receptor alpha (Homo sapiens, UniProt P16234); test: Inhibition of recombinant cytoplasmic human GST-tagged PDGFRalpha expressed in baculovirus using poly (4:1 Glu, Tyr) peptide as substrate after 1 hr by ADP-Glo assay
Platelet-derived growth factor receptor alpha, sequence (P16234 whole entry, the tested form may be a part): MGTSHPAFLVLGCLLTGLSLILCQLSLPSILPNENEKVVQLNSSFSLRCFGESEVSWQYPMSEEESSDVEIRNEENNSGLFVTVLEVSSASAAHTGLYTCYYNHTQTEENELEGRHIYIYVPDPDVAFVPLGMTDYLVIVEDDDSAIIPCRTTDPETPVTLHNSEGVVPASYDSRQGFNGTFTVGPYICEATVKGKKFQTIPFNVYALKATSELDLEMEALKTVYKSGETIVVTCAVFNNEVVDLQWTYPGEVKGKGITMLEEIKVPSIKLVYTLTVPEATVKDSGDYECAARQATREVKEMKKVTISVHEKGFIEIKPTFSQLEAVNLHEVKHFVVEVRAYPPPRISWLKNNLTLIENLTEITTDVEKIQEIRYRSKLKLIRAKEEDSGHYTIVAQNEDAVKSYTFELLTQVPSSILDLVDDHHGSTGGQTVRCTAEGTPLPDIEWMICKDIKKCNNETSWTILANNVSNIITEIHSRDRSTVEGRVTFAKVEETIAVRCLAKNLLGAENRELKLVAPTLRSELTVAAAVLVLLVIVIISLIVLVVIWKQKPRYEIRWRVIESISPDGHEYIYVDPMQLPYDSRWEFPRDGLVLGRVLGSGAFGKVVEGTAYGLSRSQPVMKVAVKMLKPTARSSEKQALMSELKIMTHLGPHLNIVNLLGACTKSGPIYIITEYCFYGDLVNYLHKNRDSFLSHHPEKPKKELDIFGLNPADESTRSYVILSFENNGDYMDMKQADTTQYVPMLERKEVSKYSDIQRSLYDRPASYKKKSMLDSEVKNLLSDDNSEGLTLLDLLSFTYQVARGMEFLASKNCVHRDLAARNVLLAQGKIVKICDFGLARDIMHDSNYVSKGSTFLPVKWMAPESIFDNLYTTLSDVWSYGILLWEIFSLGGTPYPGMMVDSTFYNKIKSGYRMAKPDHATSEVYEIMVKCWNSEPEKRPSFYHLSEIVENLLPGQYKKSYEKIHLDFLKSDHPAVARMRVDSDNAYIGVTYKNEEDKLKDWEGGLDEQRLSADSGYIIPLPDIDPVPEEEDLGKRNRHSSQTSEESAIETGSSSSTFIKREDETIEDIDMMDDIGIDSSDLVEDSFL

[10] = target: Proto-oncogene tyrosine-protein kinase receptor Ret (Homo sapiens) (UniProt P07949); test: Inhibition of human RET (E713 to D1014 residues) expressed in bacterial expression system at 100 nM by KINOMEscan assay relative to control
Proto-oncogene tyrosine-protein kinase receptor Ret (Homo sapiens), sequence (P07949 whole entry, the tested form may be a part): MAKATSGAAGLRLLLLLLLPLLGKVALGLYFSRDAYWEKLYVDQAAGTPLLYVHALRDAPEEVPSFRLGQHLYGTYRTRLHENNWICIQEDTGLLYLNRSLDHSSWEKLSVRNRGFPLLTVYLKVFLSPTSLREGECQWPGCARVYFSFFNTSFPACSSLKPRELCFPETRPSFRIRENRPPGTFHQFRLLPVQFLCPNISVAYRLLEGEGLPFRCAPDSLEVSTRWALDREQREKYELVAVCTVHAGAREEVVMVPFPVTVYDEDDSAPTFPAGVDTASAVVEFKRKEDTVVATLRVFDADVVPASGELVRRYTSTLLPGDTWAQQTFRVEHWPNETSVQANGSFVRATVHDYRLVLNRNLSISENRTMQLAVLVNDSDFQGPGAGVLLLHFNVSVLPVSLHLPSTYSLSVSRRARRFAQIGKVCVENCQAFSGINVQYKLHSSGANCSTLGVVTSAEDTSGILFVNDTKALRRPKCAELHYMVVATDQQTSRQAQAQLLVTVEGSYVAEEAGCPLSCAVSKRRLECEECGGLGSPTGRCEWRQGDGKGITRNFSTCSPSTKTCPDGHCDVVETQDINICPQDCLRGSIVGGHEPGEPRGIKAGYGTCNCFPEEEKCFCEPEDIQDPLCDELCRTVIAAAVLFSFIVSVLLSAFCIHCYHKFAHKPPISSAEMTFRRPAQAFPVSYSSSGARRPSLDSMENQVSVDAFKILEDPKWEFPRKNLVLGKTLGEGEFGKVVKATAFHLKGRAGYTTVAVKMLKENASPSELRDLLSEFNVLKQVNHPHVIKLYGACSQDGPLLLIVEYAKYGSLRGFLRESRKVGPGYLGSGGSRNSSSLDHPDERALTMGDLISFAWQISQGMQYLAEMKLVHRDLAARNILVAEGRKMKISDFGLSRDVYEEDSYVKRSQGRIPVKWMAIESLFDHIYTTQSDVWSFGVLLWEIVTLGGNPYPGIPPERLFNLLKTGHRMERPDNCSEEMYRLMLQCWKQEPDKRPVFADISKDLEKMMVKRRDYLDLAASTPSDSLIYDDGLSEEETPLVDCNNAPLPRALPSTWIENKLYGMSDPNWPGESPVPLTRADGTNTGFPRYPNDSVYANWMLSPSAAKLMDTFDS

RAW264.7 [11] = test: Inhibition of protumorigenic potential of mouse RAW264.7 cells assessed as abrogation of human LNCAP cell growth enhancement of macrophages at 0.08 uM co-cultured for 48 hrs by CCK8 assay relative to control; type: functional; settings: RAW264.7, 48 h; how it was run: as §2
RAW264.7 [12] = test: Antimigratory activity against mouse RAW264.7 cells assessed as inhibition of human LNCaP-MDV-CM mediated macrophage migration at 5 uM after 24 hrs by crystal violet staining based transwell assay relative to control; type: functional; settings: RAW264.7, 24 h
How it was run: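 RAW264.7 cells, (2−4) × 10^5, were placed serum-free in the upper insert of a transwell. The lower chamber held conditioned medium from LNCaP cells grown 48 h in 10% FBS RPMI 1640 with 10 μM MDV3100 or DMSO. Compound at 0.625–5.0 μM was added to the top chamber for 24 h at 37 °C. Migrated cells were fixed in methanol, stained with 0.25% crystal violet and counted in six random fields at 200×. Three independent experiments.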

What does the source list for CCC(=O)N1CC[C@H](N2C(=O)N(c3cc(OC)ccc3Cl)Cc3cnc(Nc4ccc(N5CCN(C6COC6)CC5)c(C)c4)nc32)C1?
inhibition [1]: > 90%; inhibition [2]: 50%; bioavailability [3]: 44.4%; inhibition [4]: > 90%; inhibition at 2 µM (RAW264.7 [5]): 94.6%; Activity (RAW264.7 [6]): Dose-dependent effect; half-life [7]: 1.08 h; inhibition [8]: > 90%; pIC50 [9]: 7.13; inhibition [10]: > 90%; inhibition at 0.08 µM (RAW264.7 [11]): 70%; inhibition at 5 µM (RAW264.7 [12]): 90.7%
